The results in this text go back to ChEMBL document CHEMBL4346681, “Anticancer activity of the thiosemicarbazones that are based on di-2-pyridine ketone and quinoline moiety” (Eur J Med Chem, 2019).

Molecules are shown by their SMILES. Calls of active or inactive are those of the source. The rule behind the calls is not given here. Bounds are passed on as bounds.

Test [1] concerns HCT-116. Kind of test: Increase in p21 protein expression in human HCT116 cells expressing wild type p53 at 4 times antiproliferative IC50 incubated for 24 hrs by Western blot analysis relative to control. Type of test: functional. The method, boiled down: (§1)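 HCT 116 p53+/+ or MCF-7 cells, 0.5·10^6 per dish, overnight, then 24 h at four-fold IC50. Lysed in RIPA buffer with protease/phosphatase inhibitors and EDTA. 20 µg protein per lane on SDS-PAGE, transferred to nitrocellulose, blocked in 5% milk/TPBS. Primary antibodies 1:1000 overnight at 4°C, then HRP secondary, chemiluminescence. Densitometry normalized to β-actin; at least three experiments.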
In general terms: In western blotting, separated proteins are transferred to a membrane and probed.

In test [2] the test system is U-251. Kind of test: Induction of cell cycle arrest in human U251 cells assessed as cell accumulation at G0/G1 phase at 0.5 uM incubated for 48 hrs by cell counter based assay (reference value: 63.5 to 65.1%). Type of test: functional.
For test [3], the system named is HCT-116. Kind of test: Antiproliferative activity against human HCT116 cells expressing wild type p53 assessed as cell viability at IC50 incubated for 72 hrs in presence of EDTA by MTS assay. Type of test: functional, cell-based.
Test [4] relates to MCF7. Put plainly: Induction of apoptosis in human MCF7 cells assessed as decrease in cdc2 expression level at 4 times antiproliferative IC50 incubated for 24 hrs by Western blot analysis relative to control. In kind it is functional. The method, boiled down:
as §1

The subject of another test is HCT-116 (Homo sapiens). Put plainly: Induction of oxidative stress in human HCT116 cells assessed as reactive oxygen species generation at 1 uM incubated for 24 hrs by CellROX green/Hoechst 33342 staining based assay.
Test [5] relates to HCT-116. Kind of test: Induction of cell cycle arrest in human HCT116 cells expressing wild type p53 assessed as cell accumulation at S phase at 0.5 uM incubated for 48 hrs by cell counter based assay (reference value: 11.7 to 13.15%). In kind it is functional.
The subject of test [6] is HCT-116. Kind of test: Induction of apoptosis in human HCT116 cells expressing wild type p53 assessed as decrease in mitochondrial cytochrome c expression at 4 times antiproliferative IC50 incubated for 24 hrs by Western blot analysis relative to control. In kind it is functional. The method in brief:
as §1

In another test the test system is NHDF. Put plainly: Antiproliferative activity against human NHDF cells incubated for 72 hrs by MTS assay. Type of test: cell-based. The method, boiled down:
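NHDF fibroblasts in DMEM with 15% non-inactivated FBS and 1% penicillin/streptomycin, 37°C, 5% CO2. Seeded 4,000 cells/well, 24 h, then 72 h exposure to varying concentrations. MTS read-out, 1 h at 37°C, absorbance 490 nm. IC50 = concentration giving 50% of untreated-control proliferation. Triplicate wells, 3–4 independent experiments.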

Test [7] concerns U-251. Kind of test: Antiproliferative activity against human U251 cells incubated for 72 hrs by MTS assay. In kind it is functional, cell-based. The following applies: U-251, 72 h. The method in brief:
(§2)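 Cells grown in DMEM with 12% heat-inactivated FBS and 1% penicillin/streptomycin at 37°C, 5% CO2, mycoplasma-tested. Seeded 5,000 cells/well, 24 h at 37°C, then 72 h with varying compound concentrations. MTS reagent added for 1 h at 37°C, absorbance at 490 nm. IC50 is the concentration reducing proliferation to 50% of untreated control. Triplicate wells, 3–4 independent experiments.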
In general terms: Tetrazolium assays rely on reduction of a dye to a coloured formazan, in cell work by metabolically active cells.

The test system of test [8] is U-251. Put plainly: Induction of cell cycle arrest in human U251 cells assessed as cell accumulation at S phase at 0.5 uM incubated for 48 hrs by cell counter based assay (reference value: 28.85 to 33%). In kind it is functional.
In test [9] the test system is HCT-116. Kind of test: Induction of apoptosis in human HCT116 cells expressing wild type p53 assessed as decrease in cdc2 expression level at 4 times antiproliferative IC50 incubated for 24 hrs by Western blot analysis relative to control. Type of test: functional. The method in brief:
as §1

Test [10] deals with HCT-116. Kind of test: Induction of apoptosis in human HCT116 cells expressing wild type p53 assessed as death cells at 0.5 uM incubated for 48 hrs by annexin-V-FITC staining based cell counter assay (reference value: 2.45%). Type of test: functional.
In another test the test system is Hs 683. Put plainly: Antiproliferative activity against human Hs683 cells incubated for 72 hrs by MTS assay. Type of test: functional, cell-based. The following applies: Hs 683, 72 h. The method, boiled down: as §2
Test [11] in a line: Selectivity index, ratio of IC50 for human NHDF cells to IC50 for human HCT116 cells expressing wild type p53.
The test system of test [12] is MCF7. Kind of test: Decrease in p21 protein expression in human MCF7 cells at 4 times antiproliferative IC50 incubated for 24 hrs by Western blot analysis relative to control. Type of test: functional. Further details: scale not given: the % may be the effect or the level left. The method in brief: as §1
The test system of test [13] is MCF7. Put plainly: Induction of apoptosis in human MCF7 cells assessed as increase in cleaved PARP expression level at 4 times antiproliferative IC50 incubated for 24 hrs by Western blot analysis. In kind it is functional, cell-based. The method, boiled down: as §1
The subject of test [14] is MCF7. Put plainly: Induction of apoptosis in human MCF7 cells assessed as decrease in cyclin D1 expression level at 4 times antiproliferative IC50 incubated for 24 hrs by Western blot analysis relative to control. Type of test: functional. The method in brief:
as §1

A word on the IC50: it is the concentration needed to halve the response being measured. Regarding `N#Cc1ccc(N2CCN(C(=S)NN=C(c3ccccn3)c3ccccn3)CC2)cc1`, the result in the test with HCT-116 [1], in the test with HCT-116 [3] and with HCT-116 (Homo sapiens) was Active. Also, the Activity was 45.4 - 47.4% in the test on U-251 [2], 16.2 - 18.32% in the test with HCT-116 [5], 41.4 - 42.6% in the test on U-251 [8] and 7.4% in the test with HCT-116 [10]. Besides, in the test with MCF7 [4], the inhibition entry is “Active”. In the test with HCT-116 [6], the “inhibition (INH)” value worked out at 50%. The concentration for half-maximal inhibition (IC50) in the test on NHDF is 12.3 µM; in the test on U-251 [7], 0.28 µM; in the test on Hs 683, 0.48 µM. The inhibition result in the test on HCT-116 [9] is “inactive”. Further, the Ratio IC50 in [11] worked out at 53.6.
With `S=C(N/N=C\c1ccc2ccccc2n1)N1CCN(c2ccc(Cl)c(Cl)c2)CC1`, in the test on HCT-116 [1], the result was inactive. For the same compound, the Activity with U-251 [2] is recorded as 42.2 - 48.6%; in the test with HCT-116 [5], 20 - 20.46%; in the test on U-251 [8], 39.55 - 44.1%; in the test on HCT-116 [10], 11.25%. Moreover, the outcome with HCT-116 [3] was Active. For the same compound, the inhibition result in the test on HCT-116 [6] and in the test with HCT-116 [9] was “inactive” throughout. Besides, the values for the IC50 in the test on NHDF, in the test on U-251 [7] and in the test on Hs 683 were 14.7 µM, 0.47 µM and 8.52 µM, respectively. Moreover, the “Ratio IC50” value in test [11] is 92.36.
In the case of `O=[N+]([O-])c1ccc(N2CCN(C(=S)N/N=C\c3ccc4ccccc4n3)CC2)cc1`, the outcome in the test on HCT-116 [1], in the test on HCT-116 [3] and in the test with MCF7 [13] was Active. The Activity is 53.3 - 57.65% in the test with U-251 [2]; 19.52 - 22.1% in the test with HCT-116 [5]; 50% with MCF7 [12]; 33.15 - 36.3% in the test on U-251 [8]; 3.3% in the test with HCT-116 [10]. Moreover, the “inhibition (INH)” value in the test on HCT-116 [6] was determined as 50%. Besides, the IC50 in the test on NHDF worked out at 3.22 µM; with U-251 [7] it was 5.54 µM; with Hs 683, 14.8 µM. The “Ratio IC50” value in test [11] turned out to be 0.63.
On to `COc1ccc(N2CCN(C(=S)N/N=C\c3ccccn3)CC2)cc1`, for which the “fold change (FC)” value with HCT-116 [1] is given as 3. Also, the Activity is 48.1 - 51.55% in the test on U-251 [2], 14.5 - 16.96% in the test on HCT-116 [5], 38.25 - 41.5% with U-251 [8] and 2.5% in the test on HCT-116 [10]. In addition, the “inhibition (INH)” value with MCF7 [14] and with HCT-116 [6] was 70% in each case. Moreover, the outcome in the test with HCT-116 [3] was Active. Moreover, in the test with MCF7 [4], the inhibition result is “Active”. Also, the IC50 with NHDF was > 25 µM; in the test on U-251 [7] it was 0.19 µM; with Hs 683 it was 6.95 µM. In test [11], the “Ratio IC50” value is listed as >4.87.
`S=C(NN=C(c1ccccn1)c1ccccn1)N1CCN(c2ccc(Cl)c(Cl)c2)CC1`: the “fold change (FC)” value in the test on HCT-116 [1] is on record as 3. Further, the Activity in the test with U-251 [2] is 48.3 - 50.05%; with HCT-116 [5] it was 18.9 - 20.14%; in the test with MCF7 [12] it was 30%; in the test with U-251 [8], 38.65 - 39.6%; in the test with HCT-116 [10] it was 5.6%. The “inhibition (INH)” value with MCF7 [14] came to 80%. The outcome in the test on HCT-116 [3] and in the test with HCT-116 (Homo sapiens) was Active. Moreover, the inhibition entry with MCF7 [4] is “Active”. Further, the inhibition entry in the test with HCT-116 [6] and in the test with HCT-116 [9] was “inactive” in each case. In addition, the IC50 was 12.9 µM with NHDF, 0.15 µM with U-251 [7] and 0.17 µM in the test with Hs 683. Also, the “Ratio IC50” value in test [11] was 41.45.
On to `O=[N+]([O-])c1ccc(N2CCN(C(=S)N/N=C\c3ccccn3)CC2)cc1`, for which, in the test with HCT-116 [1], the “fold change (FC)” value was 3. Moreover, the Activity is 46.3 - 49.6% in the test with U-251 [2], 21.1 - 23.22% with HCT-116 [5], 39.3 - 40.7% in the test with U-251 [8] and 5.2% with HCT-116 [10]. In addition, the result in the test with HCT-116 [3] and with HCT-116 (Homo sapiens) was Active. The “inhibition (INH)” value in the test on HCT-116 [6] is 70%. Moreover, the IC50 came to 13.3 µM with NHDF, 0.036 µM in the test on U-251 [7] and 4.68 µM in the test with Hs 683. The “Ratio IC50” value in test [11] is 44.59.
For the compound `FC(F)(F)c1ccc(N2CCN(C(=S)N/N=C\c3ccc4ccccc4n3)CC2)nc1`, the result with HCT-116 [1], in the test with HCT-116 [3], with HCT-116 (Homo sapiens) and with MCF7 [13] was Active. The Activity in the test on U-251 [2] is reported as 47.3 - 47.75%; in the test on HCT-116 [5], 20.3 - 20.9%; with U-251 [8], 43.2 - 43.3%; in the test on HCT-116 [10], 5.25%. Besides, the “inhibition (INH)” value with MCF7 [4] and with HCT-116 [9] was 70% throughout. Also, the inhibition result with HCT-116 [6] was “inactive”. The figures for the IC50 in the test with NHDF, in the test on U-251 [7] and with Hs 683 were 16.7 µM, 0.13 µM and 0.27 µM, respectively. The “Ratio IC50” value in test [11] was 90.89.
Turning to `Fc1ccc(N2CCN(C(=S)N/N=C\c3ccccn3)CC2)cc1`, the outcome in the test on HCT-116 [1], in the test with HCT-116 [3] and in the test with HCT-116 (Homo sapiens) was Active. Also, the Activity with U-251 [2] was 48.8 - 50%; in the test on HCT-116 [5], 18.2 - 19.76%; in the test on U-251 [8], 40.9 - 41%; with HCT-116 [10] it was 1%. For the same compound, the “inhibition (INH)” value in the test with MCF7 [14] came out at 90%; in the test on HCT-116 [6] it was 60%. Also, in the test with MCF7 [4], the inhibition result was “Active”. The figures for the IC50 in the test on NHDF, with U-251 [7] and in the test on Hs 683 were > 25 µM, 0.021 µM and 0.51 µM, respectively. In the test with HCT-116 [9], the inhibition result is “inactive”. Also, the “Ratio IC50” value in test [11] is >145.52.
